The source made the active and inactive calls. No cut-off for these calls is given here.
Assays:
[1] = target: T1, Lipopolysaccharide heptosyltransferase 1 (Escherichia coli (strain K12)) (UniProt P24173); assay: Substrate activity at Escherichia coli Heptosyltransferase I assessed as ADP release at 100 uM using phospho(enol)pyruvate and NADH by pyruvate kinase and LDH based ADP/NADH coupling assay
T1 sequence (whole entry): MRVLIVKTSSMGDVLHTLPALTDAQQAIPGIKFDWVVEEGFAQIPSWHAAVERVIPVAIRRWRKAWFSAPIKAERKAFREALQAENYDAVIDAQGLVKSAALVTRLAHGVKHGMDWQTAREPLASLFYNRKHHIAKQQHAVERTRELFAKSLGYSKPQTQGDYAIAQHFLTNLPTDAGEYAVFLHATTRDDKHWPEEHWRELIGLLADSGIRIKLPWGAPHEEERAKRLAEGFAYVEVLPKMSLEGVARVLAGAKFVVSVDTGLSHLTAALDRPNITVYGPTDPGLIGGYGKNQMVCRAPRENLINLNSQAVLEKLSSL
How it was run: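 Screening for acceptor-substrate (nucleophile) use by HepI. Each compound replaces the normal Kdo2-Lipid A-type acceptor. ADP-heptose is the heptose donor. Free glucose and galactose and their α- and β-methyl glycosides were screened the same way before the synthesized compounds.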

[2] = target: T1, Lipopolysaccharide heptosyltransferase 1 (Escherichia coli (strain K12)); assay: Inhibition of Escherichia coli Heptosyltransferase I assessed as reduction in ADP release at 1 mM using ODLA and ADP-heptose substrates in presence of phospho(enol)pyruvate and NADH by pyruvate kinase and LDH based ADP/NADH coupling assay
[3] = target: T2, Lipopolysaccharide heptosyltransferase 1 (Escherichia coli (strain K12), UniProt P24173); assay: Inhibition of Escherichia coli Heptosyltransferase I assessed as reduction in ADP release using ODLA and ADP-heptose substrates in presence of phospho(enol)pyruvate and NADH by pyruvate kinase and LDH based ADP/NADH coupling assay
T2 sequence (P24173 whole entry): T1 sequence (whole entry)

[4] = compound: CCCC/C=C/CO[C@@H]1O[C@H](CO)[C@@H](O)[C@H](O)[C@H]1O; assay: (§1) Noncompetitive mixed type inhibition of Escherichia coli Heptosyltransferase I assessed as reduction in ADP release by measuring ADP-heptose Km at 1000 uM using ODLA and ADP-heptose substrates in presence of phospho(enol)pyruvate and NADH by pyruvate kinase and LDH dependent ADP/NADH coupling assay based Lineweaver-Burk plot
[5] = compound: CCCC/C=C/CO[C@@H]1O[C@H](CO)[C@@H](O)[C@H](O)[C@H]1O; assay: as §1, with “100” for “1000”
[6] = compound: CCCC/C=C/CO[C@@H]1O[C@H](CO)[C@@H](O)[C@H](O)[C@H]1O; assay: as §1, with “10” for “1000”
[7] = compound: CCCC/C=C/CO[C@@H]1O[C@H](CO)[C@@H](O)[C@H](O)[C@H]1O; assay: as §1, with “Kcat” for “Km”
[8] = compound: CCCC/C=C/CO[C@@H]1O[C@H](CO)[C@@H](O)[C@H](O)[C@H]1O; assay: as §1, with “Kcat” for “Km”, “100” for “1000”
[9] = compound: CCCC/C=C/CO[C@@H]1O[C@H](CO)[C@@H](O)[C@H](O)[C@H]1O; assay: as §1, with “Kcat” for “Km”, “10” for “1000”
[10] = compound: CCCC/C=C/CO[C@@H]1O[C@H](CO)[C@@H](O)[C@H](O)[C@H]1O; assay: as §1, with “Noncompetitive” for “Noncompetitive mixed type”, “measuring ODLA” for “measuring ADP-heptose”
[11] = compound: CCCC/C=C/CO[C@@H]1O[C@H](CO)[C@@H](O)[C@H](O)[C@H]1O; assay: as §1, with “Noncompetitive” for “Noncompetitive mixed type”, “measuring ODLA” for “measuring ADP-heptose”, “at 100” for “at 1000”
[12] = compound: CCCC/C=C/CO[C@@H]1O[C@H](CO)[C@@H](O)[C@H](O)[C@H]1O; assay: as §1, with “Noncompetitive” for “Noncompetitive mixed type”, “measuring ODLA” for “measuring ADP-heptose”, “at 10” for “at 1000”
[13] = compound: CCCC/C=C/CO[C@@H]1O[C@H](CO)[C@@H](O)[C@H](O)[C@H]1O; assay: as §1, with “Noncompetitive” for “Noncompetitive mixed type”, “ODLA Kcat” for “ADP-heptose Km”
[14] = compound: CCCC/C=C/CO[C@@H]1O[C@H](CO)[C@@H](O)[C@H](O)[C@H]1O; assay: as §1, with “Noncompetitive” for “Noncompetitive mixed type”, “ODLA Kcat” for “ADP-heptose Km”, “100” for “1000”
[15] = compound: CCCC/C=C/CO[C@@H]1O[C@H](CO)[C@@H](O)[C@H](O)[C@H]1O; assay: as §1, with “Noncompetitive” for “Noncompetitive mixed type”, “ODLA Kcat” for “ADP-heptose Km”, “10” for “1000”

For `CO[C@H]1O[C@H](CO)[C@@H](O)[C@H](O)[C@H]1O`, the Activity [1] was “inactive”, the inhibition [2] was 27.8% and the Ki [3] was 370 µM.

In the case of `CCCCC/C=C/CO[C@@H]1O[C@H](CO)[C@@H](O)[C@H](O)[C@H]1O`, the Activity [1] is reported as “inactive” and the inhibition [2] is reported as 11.9%.

With `CCCC/C=C/CO[C@@H]1O[C@H](CO)[C@@H](O)[C@H](O)[C@H]1O` the Activity [1] was “inactive”, the inhibition [2] was 29.7% and the Ki [3] was 340 µM.

With `CCCCCCCC/C=C/CO[C@H]1O[C@H](CO)[C@@H](O)[C@H](O)[C@H]1O` the Activity [1] was “inactive” and the inhibition [2] was “inactive”.

For `O=C[C@H](O)[C@@H](O)[C@@H](O)[C@H](O)CO` [GALACTOSE], the Activity [1] was “inactive”, the inhibition [2] was 28.5% and the Ki [3] was 500 µM.

In the case of `C=CCO[C@@H]1O[C@H](CO)[C@H](O)[C@H](O)[C@H]1O`, the Activity [1] is reported as “inactive” and the inhibition [2] is reported as 10%.

In the case of `CCCCC/C=C/CO[C@@H]1O[C@H](CO)[C@H](O)[C@H](O)[C@H]1O`, the Activity [1] is reported as “inactive” and the inhibition [2] is reported as 7.8%.

For `CCCCCCCC/C=C/CO[C@@H]1O[C@H](CO)[C@@H](O)[C@H](O)[C@H]1O`, the Activity [1] was “inactive”, the inhibition [2] was 23.4% and the Ki [3] was 520 µM.

In the case of `CO[C@@H]1O[C@H](CO)[C@H](O)[C@H](O)[C@H]1O`, the Activity [1] is reported as “inactive” and the inhibition [2] is reported as 7%.

For `CCCCCCCC/C=C/CO[C@H]1O[C@H](CO)[C@H](O)[C@H](O)[C@H]1O`, the Activity [1] was “inactive” and the inhibition [2] was “inactive”.

`CCCC/C=C/CO[C@@H]1O[C@H](CO)[C@H](O)[C@H](O)[C@H]1O` was tested, and the Activity [1] was “inactive”, the inhibition [2] was 22.6% and the Ki [3] was 570 µM.

For `CCCCCC/C=C/CO[C@H]1O[C@H](CO)[C@H](O)[C@H](O)[C@H]1O`, the Activity [1] was “inactive” and the inhibition [2] was 8.8%.

For `CCCCCC/C=C/CO[C@H]1O[C@H](CO)[C@@H](O)[C@H](O)[C@H]1O`, the Activity [1] was “inactive” and the inhibition [2] was 16.7%.

For `CO[C@H]1O[C@H](CO)[C@H](O)[C@H](O)[C@H]1O`, the Activity [1] was “inactive” and the inhibition [2] was 8.8%.

`C=CCO[C@@H]1O[C@H](CO)[C@@H](O)[C@H](O)[C@H]1O` was tested, and the Activity [1] was “inactive”, the inhibition [2] was 19.6% and the Ki [3] was 650 µM.

With `CCCCCCCC/C=C/CO[C@@H]1O[C@H](CO)[C@H](O)[C@H](O)[C@H]1O` the Activity [1] was “inactive” and the inhibition [2] was 5%.

For `CO[C@@H]1O[C@H](CO)[C@@H](O)[C@H](O)[C@H]1O`, the Activity [1] was “inactive”, the inhibition [2] was 19.5% and the Ki [3] was 680 µM.

In the case of `OC[C@H]1OC(O)[C@H](O)[C@@H](O)[C@@H]1O` (stereo partly specified) [DEXTROSE], the Activity [1] is reported as “inactive” and the Ki [3] is reported as 280 µM.

In the case of `CCCCCC/C=C/CO[C@@H]1O[C@H](CO)[C@@H](O)[C@H](O)[C@H]1O`, the Activity [1] is reported as “inactive” and the inhibition [2] is reported as 4.2%.

`CCCCCC/C=C/CO[C@@H]1O[C@H](CO)[C@H](O)[C@H](O)[C@H]1O` was tested, and the Activity [1] was “inactive” and the inhibition [2] was 6.3%.

For `CCCCCCCCO[C@@H]1O[C@H](CO)[C@@H](O)[C@H](O)[C@H]1O`, the Activity [1] was “inactive” and the inhibition [2] was 8.3%.

B1: Lipopolysaccharide heptosyltransferase 1 (Escherichia coli (strain K12)), P24173 (protein)
chain: T1 sequence (whole entry)
B1 showed a Km [4] of 38 µM, a Km [5] of 135 µM and a Km [6] of 277 µM. For the same molecule, the kcat [7] was 0.76 s⁻¹, the kcat [8] was 1.6 s⁻¹ and the kcat [9] was 2.8 s⁻¹. It also gave a Km [10] of 65 µM, a Km [11] of 108 µM and a Km [12] of 114 µM. It also gave a kcat [13] of 0.9 s⁻¹, a kcat [14] of 1.3 s⁻¹ and a kcat [15] of 1.4 s⁻¹.
